# Test results published in ChEMBL document CHEMBL4390681, “Novel allosteric covalent inhibitors of bifunctional Cryptosporidium hominis TS-DHFR from parasitic protozoa identified by virtual screening” (Bioorg Med Chem Lett, 2019).
# Changes are numbered by the printed parent chain. The source made the active and inactive calls. The rule behind the calls is not given here.
# B1: Bifunctional dihydrofolate reductase-thymidylate synthase (Cryptosporidium hominis), A0A0S4TER9 (protein)
# chain: MSEKNVSIVVAASVLSSGIGINGQLPWSISEDLKFFSKITNNKCDSNKKNALIMGRKTWDSIGRRPLKNRIIVVISSSLPQDEADPNVVVFRNLEDSIENLMNDDSIENIFVCGGESIYRDALKDNFVDRIYLTRVALEDIEFDTYFPEIPETFLPVYMSQTFCTKNISYDFMIFEKQEKKTLQNCDPARGQLKSIDDTVDLLGEIFGIRKMGNRHKFPKEEIYNTPSIRFGREHYEFQYLDLLSRVLENGAYRENRTGISTYSIFGQMMRFDMRESFPLLTTKKVAIRSIFEELIWFIKGDTNGNHLIEKKVYIWSGNGSKEYLERIGLGHREENDLGPIYGFQWRHYNGEYKTMHDDYTGVGVDQLAKLIETLKNNPKDRRHILTAWNPSALSQMALPPCHVLSQYYVTNDNCLSCNLYQRSCDLGLGSPFNIASYAILTMMLAQVCGYEPGELAIFIGDAHIYENHLTQLKEQLSRTPRPFPQLKFKRKVENIEDFKWEDIELIGYYPYPTIKMDMAV
# Target: T1, Bifunctional dihydrofolate reductase-thymidylate synthase (Cryptosporidium hominis) (UniProt A0A0S4TER9)
# T1 sequence (whole entry): B1 chain
# Assay: (§1) Inhibition of recombinant Cryptosporidium hominis TS-DHFR expressed in Escherichia coli PA414 assessed as reduction in DHFR steady state activity at 500 uM using [3',5',7,9-3H]-H2folate as substrate preincubated for 10 mins before NADPH addition for 5 mins followed by substrate addition and measured after 5 mins by NADPH based radiometric chemical quench assay relative to control
# Conditions: not given
# Method in brief: (§2)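 Radiometric DHFR steady-state activity assay on recombinant ChTS-DHFR. Compound was incubated with the enzyme for 10 min before the reaction was started. Single-point screen was at 500 µM, and dose-dependence was also assessed. Activity is expressed as percent of control.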
row,Molecule,inhibition
1,CC(=O)C[C@@]1(O)C(=O)Nc2ccc(F)cc21,-6%
2,O=C(Nc1ccccc1O)c1ccc(Br)cc1O,-0.176%
3,O=C(NNC(=O)c1ccccc1CO)c1ccc(Cl)c(Cl)c1,21.2%
4,O=C(O)C[C@@H]1SC(c2ccc3c(c2)OCO3)=NC1=O,-0.67%
5,O=C(Nc1cc(Cl)cc(Cl)c1)c1cc(Br)ccc1O,49%
6,Nc1cccc(NC(=O)c2ccccc2O)c1,-1.3%
7,O=C(Nc1cccc(Cl)c1)c1cc(Cl)ccc1O,54%
8,O=C(Nc1ccc(Br)cc1)c1ccccc1O,8.8%
9,O=C(Nc1ccc(F)c(Cl)c1)c1cc(Br)ccc1O,61%
10,O=C(O)c1nccnc1-c1nc(=O)c2ccccc2[nH]1,-4.4%
11,NCc1ccc(NC(=O)c2ccccc2O)cc1,1.1%
12,Oc1nc2ccccc2nc1O,-2.6%
13,NC(=S)Cc1c(Cl)sc2ccc(Cl)cc12,32.6%
14,COc1ccc(Br)c(OC)c1C(=O)NC(=O)Nc1cc(Cl)cc(Cl)c1,7.9%
15,COc1cc(C(F)(F)F)c(C(N)=O)cn1,0.29%
16,O=c1ccn([C@H]2C[C@H](O)[C@@H](CO)O2)c(=O)[nH]1,-5.3%
17,Nc1cc(NC(=O)c2ccccc2O)ccc1Cl,-1.3%
18,O=C(Nc1ccc(Cl)cc1)c1cc(Br)ccc1O,11.1%
19,O=C(Nc1ccc(F)cc1)c1cc(Br)ccc1O,20%
20,Cc1ccc(C(=O)Nc2cc(Cl)cc(Cl)c2)c(O)c1,61%
21,CCOC(=O)C1=C(C)NC(C)=C(C(=O)OCC)C1c1ccc2c(c1)OCO2,-7.9%
22,CCOC(=O)C(=CNNC(=O)[C@@H]1[C@@H](C(=O)O)[C@H]2C=C[C@@H]1C2)C(=O)OCC,-4.4%
23,O=C(Nc1cc(Cl)cc(Cl)c1)c1ccccc1O,9.8%
24,Cc1cc2c(cc1C)N[C@H](C)CC(=O)N2,-3.8%
25,O=C(NCc1cccs1)c1ccc2nccnc2c1,2%
26,O=C(Nc1cc(C(F)(F)F)cc(C(F)(F)F)c1)c1cc(Br)ccc1O,24.4%
27,O=C(Nc1ccc(Cl)cc1)c1cc(I)ccc1O,47%
28,Cc1cc(Br)ccc1NC(=S)Nc1cccc(NC(=O)c2ccccc2O)c1,52.2%
29,CNC(=O)c1ccc(NC(=O)c2ccccc2O)cc1,14.7%
30,O=C1NC(=S)NC(=O)C1=Cc1c[nH]c2ccccc12,-1.6%

# Same assay, conditions: TDE = time-dependent effect
row,Molecule,inhibition
1,O=C(Nc1cccc(S)c1)c1cc(Br)ccc1O,Tde

# Target: T2, Dihydrofolate reductase (Homo sapiens) (UniProt P00374)
# T2 sequence (whole entry): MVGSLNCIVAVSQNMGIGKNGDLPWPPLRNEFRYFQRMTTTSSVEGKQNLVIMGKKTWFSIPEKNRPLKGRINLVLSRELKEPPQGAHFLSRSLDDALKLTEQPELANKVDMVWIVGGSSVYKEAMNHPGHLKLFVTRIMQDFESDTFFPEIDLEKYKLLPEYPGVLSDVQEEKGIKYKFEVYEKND
# Assay: Inhibition of human DHFR assessed as decrease in DHFR steady state activity at 500 uM using [3',5',7,9-3H]-H2folate as substrate preincubated for 16 hrs before NADPH addition incubated for 5 mins followed by substrate addition and measured after 5 mins by NADPH based radiometric chemical quench assay relative to control
# Conditions: not given
# Method in brief: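 Radiometric DHFR steady-state assay with human DHFR. Compound and enzyme were incubated for 16 h before the reaction was started. Percent inhibition was read relative to control.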
row,Molecule,inhibition
1,Cc1ccc(C(=O)Nc2cccc(S)c2)c(O)c1,inactive
2,O=C(Nc1cccc(S)c1)c1cc(Br)ccc1O,95%

# Target: T1, Bifunctional dihydrofolate reductase-thymidylate synthase (Cryptosporidium hominis)
# Assay: as §1, with “activity” for “activity at 500 uM”
# Conditions: not given
# Method in brief: as §2
row,Molecule,inhibition
1,O=C(Nc1cc(Cl)cc(Cl)c1)c1cc(Br)ccc1O,Dose-dependent effect
2,O=C(Nc1cccc(Cl)c1)c1cc(Cl)ccc1O,Dose-dependent effect
3,O=C(Nc1ccc(F)c(Cl)c1)c1cc(Br)ccc1O,Dose-dependent effect
4,Cc1ccc(C(=O)Nc2cc(Cl)cc(Cl)c2)c(O)c1,Dose-dependent effect
5,O=C(Nc1ccc(Cl)cc1)c1cc(I)ccc1O,Dose-dependent effect
6,Cc1cc(Br)ccc1NC(=S)Nc1cccc(NC(=O)c2ccccc2O)c1,Dose-dependent effect

# Target: T1, Bifunctional dihydrofolate reductase-thymidylate synthase (Cryptosporidium hominis)
# Assay: (§3) Mixed noncompetitive inhibition of recombinant Cryptosporidium hominis TS-DHFR expressed in Escherichia coli PA414 assessed as Kobs at 250 uM […] preincubated for 10 mins before NADPH addition for 5 mins followed by substrate addition and measured after 5 mins by Lineweaver-Burk plot analysis (reference value: 1.98 +/- 0.09 /s)
# Conditions: not given
row,Molecule,K
1,Cc1cc(Br)ccc1NC(=S)Nc1cccc(NC(=O)c2ccccc2O)c1,1.33 s⁻¹

# System: Cryptosporidium hominis
# Assay: Ratio of inhibition of recombinant Cryptosporidium hominis TS-DHFR Cys44Ser mutant expressed in Escherichia coli PA414 to inhibition of recombinant Cryptosporidium hominis TS-DHFR expressed in Escherichia coli PA414
# Conditions: not given
row,Molecule,Ratio
1,Cc1ccc(C(=O)Nc2cccc(S)c2)c(O)c1,2

# Compound: Cc1cc(Br)ccc1NC(=S)Nc1cccc(NC(=O)c2ccccc2O)c1
# Assay: (§4) Mixed noncompetitive inhibition of recombinant Cryptosporidium hominis TS-DHFR expressed in Escherichia coli PA414 assessed as substrate Kcat at 250 uM using varying levels of [3',5',7,9-3H]-H2folate as substrate preincubated for 10 mins before NADPH addition for 5 mins followed by substrate addition and measured after 5 mins by Lineweaver-Burk plot analysis (reference value: 2.17 +/- 0.04 /s)
# Conditions: not given
row,Molecule,kcat
1,B1,1.2 s⁻¹

# Compound: Cc1cc(Br)ccc1NC(=S)Nc1cccc(NC(=O)c2ccccc2O)c1
# Assay: as §4, with “Km” for “Kcat”, “100” for “250”, “1.2” for “2.17”, “0.2 uM)” for “0.04 /s)”
# Conditions: not given
row,Molecule,Km
1,B1,1.3 µM

# Target: T1, Bifunctional dihydrofolate reductase-thymidylate synthase (Cryptosporidium hominis)
# Assay: Inhibition of recombinant Cryptosporidium hominis TS-DHFR expressed in Escherichia coli PA414 assessed as decrease in TS activity
# Conditions: not given
row,Molecule,inhibition
1,Cc1cc(Br)ccc1NC(=S)Nc1cccc(NC(=O)c2ccccc2O)c1,inactive

# Target: T1, Bifunctional dihydrofolate reductase-thymidylate synthase (Cryptosporidium hominis)
# Assay: as §1, with “1 hr to 72 hrs” for “10 mins”
# Conditions: TDE = time-dependent effect
# Method in brief: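 Compound at 500 µM was incubated with ChTS-DHFR for 1 h, 16 h, 48 h or 72 h before the radiometric DHFR reaction was initiated, to follow time-dependent inhibition. The standard assay uses a 10 min incubation.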
row,Molecule,inhibition
1,Cc1ccc(C(=O)Nc2cccc(S)c2)c(O)c1,Tde
2,O=C(Nc1cccc(S)c1)c1cc(Br)ccc1O,Tde

# Compound: Cc1cc(Br)ccc1NC(=S)Nc1cccc(NC(=O)c2ccccc2O)c1
# Assay: as §4, with “Km” for “Kcat”, “1.2” for “2.17”, “0.2 uM)” for “0.04 /s)”
# Conditions: not given
row,Molecule,Km
1,B1,1.4 µM

# System: not listed separately
# Assay: Solubility of the compound at >500 uM
# Assay type: physicochemical
# Conditions: not given
row,Molecule,solubility
1,O=C(Nc1cc(Cl)cc(Cl)c1)c1cc(Br)ccc1O,Insoluble
2,O=C(Nc1cccc(Cl)c1)c1cc(Cl)ccc1O,Insoluble
3,O=C(Nc1ccc(F)c(Cl)c1)c1cc(Br)ccc1O,Insoluble
4,Cc1ccc(C(=O)Nc2cc(Cl)cc(Cl)c2)c(O)c1,Insoluble
5,O=C(Nc1ccc(Cl)cc1)c1cc(I)ccc1O,Insoluble
6,Cc1cc(Br)ccc1NC(=S)Nc1cccc(NC(=O)c2ccccc2O)c1,Insoluble

# Compound: Cc1cc(Br)ccc1NC(=S)Nc1cccc(NC(=O)c2ccccc2O)c1
# Assay: as §4, with “100” for “250”
# Conditions: not given
row,Molecule,kcat
1,B1,1.9 s⁻¹

# System: T3, Bifunctional dihydrofolate reductase-thymidylate synthase (Cryptosporidium hominis), A0A0S4TER9 [C44S]
# T3 sequence (whole entry): B1 chain with C44S
# Assay: as §1, with “TS-DHFR Cys44Ser mutant” for “TS-DHFR”, “16 hrs” for “10 mins”
# Conditions: not given
# Method in brief: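 Wild-type and Cys44Ser mutant ChTS-DHFR, each incubated 16 h with compound before the radiometric DHFR reaction was started. Read-out was percent DHFR activity.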
row,Molecule,inhibition
1,Cc1ccc(C(=O)Nc2cc(Cl)cc(Cl)c2)c(O)c1,inactive
2,Cc1ccc(C(=O)Nc2cccc(S)c2)c(O)c1,38%
3,O=C(Nc1cccc(S)c1)c1cc(Br)ccc1O,inactive

# Target: T1, Bifunctional dihydrofolate reductase-thymidylate synthase (Cryptosporidium hominis)
# Assay: as §3, with “100” for “250”
# Conditions: not given
row,Molecule,K
1,Cc1cc(Br)ccc1NC(=S)Nc1cccc(NC(=O)c2ccccc2O)c1,1.6 s⁻¹
